Measurements reported in ChEMBL document CHEMBL3865824, “New (E)-1-alkyl-1H-benzo[d]imidazol-2-yl)methylene)indolin-2-ones: Synthesis, in vitro cytotoxicity evaluation and apoptosis inducing studies” (Eur J Med Chem, 2016).

Key:
[1] = Cytotoxicity against human MDA-MB-231 cells assessed as growth inhibition at 50 uM after 48 hrs by MTT assay relative to control; type: functional; settings: MDA-MB-231, 48 h, read-out: GI
Method in brief: (§1)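 Cells grown in DMEM or MEM with 10% FBS at 37 °C, 5% CO2. Seeded at 1×10^4 cells/well, incubated 48 h, then exposed to compound for 48 h with vehicle control. MTT (5 mg/mL stock) added for 4 h; formazan dissolved in DMSO, absorbance read at 570 nm. Preliminary screen at 50 µM. Compounds giving >50% inhibition were tested for dose-response curves; IC50 derived by linear regression of % inhibition versus concentration. Mean of three independent experiments in triplicate.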

[2] = Cytotoxicity against human DU145 cells assessed as growth inhibition at 50 uM after 48 hrs by MTT assay relative to control; type: functional; settings: DU-145, 48 h, read-out: GI; method in brief: as §1
[3] = Cytotoxicity against human BT549 cells assessed as reduction in cell viability after 48 hrs by MTT assay; type: functional, cell-based; settings: BT-549, 48 h; method in brief: as §1
[4] = Cytotoxicity against human DU145 cells assessed as reduction in cell viability after 48 hrs by MTT assay; type: functional, cell-based; settings: DU-145, 48 h; method in brief: as §1
[5] = Cytotoxicity against human BT549 cells assessed as growth inhibition at 50 uM after 48 hrs by MTT assay relative to control; type: functional; settings: BT-549, 48 h, read-out: GI; method in brief: as §1
[6] = Cytotoxicity against human PC3 cells assessed as reduction in cell viability after 48 hrs by MTT assay; type: functional, cell-based; settings: PC-3, 48 h; method in brief: as §1
[7] = Cytotoxicity against […] cells assessed as growth inhibition at 50 uM after 48 hrs by MTT assay relative to control; type: functional; settings: Mus musculus, 4T1, 48 h; read-out: GI; method in brief: as §1
[8] = Cytotoxicity against human MCF7 cells assessed as reduction in cell viability after 48 hrs by MTT assay; type: functional, cell-based; settings: MCF7, 48 h; method in brief: as §1
[9] = Cytotoxicity against HGC cells assessed as reduction in cell viability after 48 hrs by MTT assay; type: functional, cell-based; settings: Homo sapiens; method in brief: as §1
[10] = Cytotoxicity against HGC cells assessed as growth inhibition at 50 uM after 48 hrs by MTT assay relative to control; type: functional; settings: Homo sapiens, read-out: GI; method in brief: as §1
[11] = Cytotoxicity against human MDA-MB-231 cells assessed as reduction in cell viability after 48 hrs by MTT assay; type: functional, cell-based; settings: MDA-MB-231, 48 h; method in brief: as §1
[12] = Cytotoxicity against human A549 cells assessed as growth inhibition at 50 uM after 48 hrs by MTT assay relative to control; type: functional; settings: A549, 48 h, read-out: GI; method in brief: as §1
[13] = Cytotoxicity against […] cells assessed as reduction in cell viability after 48 hrs by MTT assay; type: functional, cell-based; settings: 4T1, 48 h; method in brief: as §1
[14] = Cytotoxicity against human A549 cells assessed as reduction in cell viability after 48 hrs by MTT assay; type: functional, cell-based; settings: A549, 48 h; method in brief: as §1
[15] = Cytotoxicity against human PC3 cells assessed as growth inhibition at 50 uM after 48 hrs by MTT assay relative to control; type: functional; settings: PC-3, 48 h, read-out: GI; method in brief: as §1
[16] = Cytotoxicity against human MCF7 cells assessed as growth inhibition at 50 uM after 48 hrs by MTT assay relative to control; type: functional; settings: MCF7, 48 h, read-out: GI; method in brief: as §1
[17] = Cytotoxicity against human MCF10A cells assessed as reduction in cell viability after 48 hrs by MTT assay; type: toxicity, cell-based, MCF-10A; method in brief: as §1
[18] = Selectivity ratio of IC50 for human MCF10A cells to IC50 for […] cells; type: ADME, cell-based, MCF-10A; settings: MCF10A cells versus 4TI cells, read-out: Ratio IC50
[19] = Selectivity ratio of IC50 for human MCF10A cells to IC50 for human MDA-MB-231 cells; type: ADME, cell-based, MCF-10A; settings: MCF10A cells versus MDA-MB-231 cells, read-out: Ratio IC50

SMILES | inhibition of growth at 50 µM [1] [%] | inhibition of growth at 50 µM [2] [%] | IC50 [3] [µM] | IC50 [4] [µM] | inhibition of growth at 50 µM [5] [%] | IC50 [6] [µM] | inhibition of growth at 50 µM [7] [%] | IC50 [8] [µM] | IC50 [9] [µM] | inhibition of growth at 50 µM [10] [%] | IC50 [11] [µM] | inhibition of growth at 50 µM [12] [%] | IC50 [13] [µM] | IC50 [14] [µM] | inhibition of growth at 50 µM [15] [%] | inhibition of growth at 50 µM [16] [%] | IC50 at 48 h [17] [µM] | selectivity ratio [18] | selectivity ratio [19]
Cn1c(/C=C2/C(=O)Nc3ccc(F)cc32)nc2ccccc21 | > 50 | > 50 | 26.9 | 32.3 | > 50 | 34.2 | > 50 | 31.6 | 37.8 | > 50 | 21.7 | > 50 | 29.6 | 34.6 | > 50 | > 50 | – | – | –
CCn1c(/C=C2/C(=O)Nc3ccc([N+](=O)[O-])cc32)nc2ccccc21 | – | < 50 | > 50 | > 50 | < 50 | 40.1 | < 50 | > 50 | > 50 | < 50 | – | < 50 | > 50 | > 50 | > 50 | < 50 | – | – | –
Cc1ccc2c(c1)/C(=C\c1nc3ccccc3n1C)C(=O)N2 | – | < 50 | > 50 | > 50 | < 50 | > 50 | < 50 | – | > 50 | < 50 | – | < 50 | > 50 | > 50 | < 50 | – | – | – | –
Cc1ccc2c(c1)/C(=C\c1nc3ccccc3n1C(C)C)C(=O)N2 | > 50 | > 50 | 23.7 | 13.3 | > 50 | 14 | > 50 | 16.3 | 14.6 | > 50 | 7.23 | > 50 | 9.36 | 23 | > 50 | > 50 | 99.7 | 10.6 | 14
Cn1c(/C=C2/C(=O)Nc3ccc(Cl)cc32)nc2ccccc21 | > 50 | > 50 | 39.1 | 38.9 | > 50 | > 50 | > 50 | > 50 | 43.6 | > 50 | 37.6 | > 50 | 43.6 | 39.7 | < 50 | < 50 | – | – | –
CCn1c(/C=C2/C(=O)Nc3ccc(C)cc32)nc2ccccc21 | > 50 | > 50 | > 50 | 39.3 | < 50 | 38.6 | > 50 | > 50 | > 50 | < 50 | 40.6 | < 50 | 39.4 | > 50 | > 50 | < 50 | – | – | –
CCn1c(/C=C2/C(=O)Nc3ccc(Cl)cc32)nc2ccccc21 | > 50 | < 50 | > 50 | > 50 | < 50 | > 50 | < 50 | > 50 | > 50 | < 50 | 37.5 | < 50 | > 50 | > 50 | < 50 | < 50 | – | – | –
Cn1c(/C=C2/C(=O)Nc3ccccc32)nc2ccccc21 | < 50 | > 50 | > 50 | 43.2 | < 50 | > 50 | < 50 | > 50 | > 50 | < 50 | > 50 | < 50 | > 50 | > 50 | < 50 | < 50 | – | – | –
Cn1c(/C=C2/C(=O)Nc3ccc([N+](=O)[O-])cc32)nc2ccccc21 | – | < 50 | – | > 50 | – | > 50 | < 50 | – | – | – | – | < 50 | > 50 | > 50 | < 50 | – | – | – | –
CC(C)n1c(/C=C2/C(=O)Nc3ccc(F)cc32)nc2ccccc21 | > 50 | > 50 | 26.7 | 24.5 | > 50 | 20.8 | > 50 | 29 | 28 | > 50 | 22.7 | > 50 | 25.8 | 28.4 | > 50 | > 50 | > 100 | – | –
CCn1c(/C=C2/C(=O)Nc3ccccc32)nc2ccccc21 | < 50 | < 50 | > 50 | > 50 | < 50 | 38 | < 50 | – | > 50 | < 50 | > 50 | < 50 | > 50 | > 50 | > 50 | – | – | – | –
CCn1c(/C=C2/C(=O)Nc3ccc(F)cc32)nc2ccccc21 | < 50 | > 50 | > 50 | 40.6 | < 50 | > 50 | < 50 | > 50 | > 50 | < 50 | > 50 | < 50 | > 50 | > 50 | < 50 | < 50 | – | – | –
CC(C)n1c(/C=C2/C(=O)Nc3ccccc32)nc2ccccc21 | > 50 | > 50 | 38.9 | 38.1 | > 50 | 37.6 | > 50 | 39.5 | 33.5 | > 50 | 30.4 | > 50 | 40.4 | 35.3 | > 50 | > 50 | – | – | –
CCn1c(/C=C2/C(=O)Nc3ccc(Br)cc32)nc2ccccc21 | – | > 50 | – | 45.8 | – | 42.6 | > 50 | – | > 50 | < 50 | – | < 50 | 40.7 | > 50 | > 50 | – | – | – | –
Cn1c(/C=C2/C(=O)Nc3ccc(Br)cc32)nc2ccccc21 | < 50 | > 50 | > 50 | 39.6 | < 50 | > 50 | < 50 | > 50 | > 50 | < 50 | > 50 | > 50 | > 50 | 41.2 | < 50 | < 50 | – | – | –
